Measured values taken from ChEMBL document CHEMBL1811858, “A class of oral N-[(1S,3S)-1-methyl-1,2,3,4-tetrahydro-β-carboline-3-carbonyl]- N'-(amino-acid-acyl)hydrazine: discovery, synthesis, in vitro anti-platelet aggregation/in vivo anti-thrombotic evaluation and 3D QSAR analysis” (Eur J Med Chem, 2011).

What was measured:
[1] = Antiplatelet activity in pig platelet assessed as inhibition of ADP-induced aggregation measured for 5 mins by aggregometry (reference value: 50.16 +/- 3.65%); format: functional, cell-based; conditions: Sus scrofa
[2] = Antiplatelet activity in pig platelet assessed as inhibition of platelet activating factor-induced aggregation measured for 5 mins by aggregometry (reference value: 52.30 +/- 1.78%); format: functional, cell-based; conditions: Sus scrofa
[3] = Antiplatelet activity in pig platelet assessed as inhibition of arachidonic acid-induced aggregation measured for 5 mins by aggregometry (reference value: 49.62 +/- 2.90%); format: functional, cell-based; conditions: Sus scrofa
Rattus norvegicus [4] = experiment: Antithrombotic activity in pentobarbital sodium anesthetized Wistar rat assessed as decrease in thrombus weight at 10 nmol/kg, po (reference value: 28.21=/-1.11 mg); format: functional
Outline: (§1)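 Male Wistar rats (250–300 g) received test agents orally, dissolved in NS and kept on ice; NS served as the vehicle control. After 30 min, rats were anaesthetised with pentobarbital sodium (80.0 mg/kg, i.p.). The right carotid artery and left jugular vein were exposed and joined through a polyethylene tube holding a weighed 6 cm thread. Wet thrombus weight is reported as mean ± SD in mg.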

Rattus norvegicus [5] = experiment: Antithrombotic activity in pentobarbital sodium anesthetized Wistar rat assessed as decrease in thrombus weight at 100 nmol/kg, po (reference value: 28.21=/-1.11 mg); format: functional; outline: as §1
[6] = Antiplatelet activity in pig platelet assessed as inhibition of ADP-induced aggregation at 1.7 mM measured for 5 mins by aggregometry; format: functional, Sus scrofa; parameters: scale not given: the % may be the effect or the level left
[7] = Antiplatelet activity in pig platelet assessed as inhibition of platelet activating factor-induced aggregation at 1.7 mM measured for 5 mins by aggregometry; format: functional, Sus scrofa; parameters: scale not given: the % may be the effect or the level left
[8] = Antiplatelet activity in pig platelet assessed as inhibition of arachidonic acid-induced aggregation at 1.7 mM measured for 5 mins by aggregometry; format: functional, Sus scrofa; parameters: scale not given: the % may be the effect or the level left
Rattus norvegicus [9] = experiment: Antithrombotic activity in pentobarbital sodium anesthetized Wistar rat assessed as thrombus weight at 160 umol/kg, po (reference value: 28.21=/-1.11 mg); format: functional; outline: as §1
Rattus norvegicus [10] = experiment: Antithrombotic activity in pentobarbital sodium anesthetized Wistar rat assessed as decrease in thrombus weight at 1 nmol/kg, po; format: functional; outline: as §1
Rattus norvegicus [11] = experiment: Antithrombotic activity in pentobarbital sodium anesthetized Wistar rat assessed as decrease in thrombus weight at 0.1 nmol/kg, po; format: functional; outline: as §1
Rattus norvegicus [12] = experiment: Antithrombotic activity in po dosed Wistar rat assessed as decrease in thrombus weight; format: functional, organism-based; outline: as §1

| Compound | IC50 [1] | IC50 [2] | IC50 [3] | Activity (Rattus norvegicus [4]) | other results |
| --- | --- | --- | --- | --- | --- |
| C[C@@H]1N[C@H](C(=O)NNC(=O)[C@@H](N)Cc2c[nH]c3ccccc23)Cc2c1[nH]c1ccccc21 | 21.7 µM | 4.3 µM | 0.6 µM | 18.87 mg |  |
| C[C@@H]1N[C@H](C(=O)NNC(=O)[C@@H](N)CCC(N)=O)Cc2c1[nH]c1ccccc21 | 598 µM | 267 µM | 18.5 µM | 21.01 mg |  |
| CC(C)[C@H](N)C(=O)NNC(=O)[C@@H]1Cc2c([nH]c3ccccc23)[C@H](C)N1 | 156 µM | 50 µM | 3.7 µM | 24.01 mg |  |
| C[C@@H]1N[C@H](C(=O)NNC(=O)[C@@H](N)CC(N)=O)Cc2c1[nH]c1ccccc21 | 609 µM | 507 µM | 19.7 µM | 20.42 mg |  |
| C[C@@H]1N[C@H](C(=O)NNC(=O)[C@@H](N)CO)Cc2c1[nH]c1ccccc21 | 276 µM | 119 µM | 19.9 µM | 19.04 mg |  |
| C[C@@H]1N[C@H](C(=O)NNC(=O)[C@@H](N)CCCCN)Cc2c1[nH]c1ccccc21 | 321 µM | 106 µM | 3.4 µM | 18.97 mg |  |
| C[C@@H]1N[C@H](C(=O)NNC(=O)[C@@H](N)Cc2ccc(O)cc2)Cc2c1[nH]c1ccccc21 | 152 µM | 12.7 µM | 13 µM | 20.24 mg |  |
| C[C@@H]1N[C@H](C(=O)NNC(=O)[C@@H](N)CC(=O)OCc2ccccc2)Cc2c1[nH]c1ccccc21 | 117 µM | 196 µM | 5.2 µM | 19.65 mg |  |
| CSCC[C@H](N)C(=O)NNC(=O)[C@@H]1Cc2c([nH]c3ccccc23)[C@H](C)N1 | 417 µM | 52.9 µM | 21.7 µM | 18.55 mg |  |
| CC[C@H](C)[C@H](N)C(=O)NNC(=O)[C@@H]1Cc2c([nH]c3ccccc23)[C@H](C)N1 | 51.1 µM | 1.4 µM | 2.4 µM | 20.62 mg |  |
| C[C@@H]1N[C@H](C(=O)NN)Cc2c1[nH]c1ccccc21 | 611 µM | 111 µM | 21.5 µM |  | Activity (Rattus norvegicus [5]): 21.23 mg |
| C[C@@H]1N[C@H](C(=O)NNC(=O)CN)Cc2c1[nH]c1ccccc21 | 722 µM | 348 µM | 20.7 µM | 23.74 mg |  |
| C[C@@H]1N[C@H](C(=O)NNC(=O)[C@@H](N)CCC(=O)OCc2ccccc2)Cc2c1[nH]c1ccccc21 | 524 µM | 362 µM | 6.3 µM | 21.36 mg |  |
| CC(C)C[C@H](N)C(=O)NNC(=O)[C@@H]1Cc2c([nH]c3ccccc23)[C@H](C)N1 | 31.6 µM | 1.2 µM | 3.2 µM | 21.06 mg |  |
| CC(=O)Oc1ccccc1C(=O)O [ASPIRIN] |  |  |  |  | Activity [6]: 31.14%; Activity [7]: 33.22%; Activity [8]: 34.5%; Activity (Rattus norvegicus [9]): 18.24 mg |
| C[C@@H]1N[C@H](C(=O)NNC(=O)[C@@H](N)Cc2cnc[nH]2)Cc2c1[nH]c1ccccc21 | 94.6 µM | 7.7 µM | 4.8 µM | 19.75 mg |  |
| C[C@@H]1N[C@H](C(=O)NNC(=O)[C@@H]2CCCN2)Cc2c1[nH]c1ccccc21 | 166 µM | 134 µM | 20.6 µM | 20.39 mg |  |
| C[C@H](N)C(=O)NNC(=O)[C@@H]1Cc2c([nH]c3ccccc23)[C@H](C)N1 | 118 µM | 162 µM | 20 µM | 20.06 mg |  |
| C[C@@H]1N[C@H](C(=O)NNC(=O)[C@@H](N)[C@@H](C)O)Cc2c1[nH]c1ccccc21 | 531 µM | 31.9 µM | 4.7 µM | 18.67 mg | Activity (Rattus norvegicus [10]): 22.77 mg; Activity (Rattus norvegicus [11]): 27.22 mg; Activity (Rattus norvegicus [12]): Dose-dependent effect |
| C[C@@H]1N[C@H](C(=O)NNC(=O)[C@@H](N)Cc2ccccc2)Cc2c1[nH]c1ccccc21 | 307 µM | 109 µM | 7.1 µM | 21 mg |  |
